ChEMBL document CHEMBL1156973, “(-)-Carbodine: enantiomeric synthesis and in vitro antiviral activity against various strains of influenza virus including H5N1 (avian influenza) and novel 2009 H1N1 (swine flu)” (Bioorg Med Chem Lett, 2010)
pEC50: −log10 of the molar value.

What was measured:
Influenza A virus [1] = assay: Antiviral activity against Influenza A virus Wisconsin/67/2005/H3N2 infected MDCK cells assessed as inhibition of virus-induced cytopathic effect after 3 days; format: functional, organism-based, Influenza A virus (A/Wisconsin/67/2005(H3N2)); settings: Influenza A virus, MDCK, 72 h
How it was run: (§1)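 Triplicate MDCK (ATCC CCL-34) wells got serial dilutions of compound. They were then inoculated with ≤300 CCID50, enough for ~100% CPE in control wells within 3 days, using the same inoculum for all replicates. CPE was scored visually. EC50 is the concentration reducing CPE by 50%, as the mean of triplicates.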

H5N1 subtype [2] = assay: Antiviral activity against Influenza A virus Duck/MN/1525/81/H5N1 infected MDCK cells assessed as inhibition of virus-induced cytopathic effect after 3 days; format: functional, organism-based, Influenza A virus (A/duck/Minnesota/1525/1981(H5N1)); settings: Influenza A virus, MDCK, 72 h
H5N1 subtype [3] = assay: Antiviral activity against Influenza A virus Duck/MN/1525/81/H5N1 infected MDCK cells after 3 days by virus yield reduction assay; format: functional, Influenza A virus (A/duck/Minnesota/1525/1981(H5N1)); settings: Influenza A virus, MDCK, 72 h
H5N1 subtype [4] = assay: Antiviral activity against Influenza A virus Hong Kong/213/2003/H5N1 infected MDCK cells assessed as inhibition of virus-induced cytopathic effect after 3 days; format: functional, organism-based, Influenza A virus (A/Hong Kong/213/2003(H5N1)); settings: 72 h
[5] = Selectivity ratio of IC50 for MDCK cells to EC90 for Influenza A virus Gull/PA/4175/83/H5N1 by virus yield reduction assay; format: ADME, cell-based; settings: dog
How it was run: (§2)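 IC50 (50% inhibition of uninfected MDCK cells) divided by EC90 (concentration reducing the infectious virus titer by 90% in the yield reduction assay).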

Influenza A virus [6] = assay: Antiviral activity against Influenza A virus Vietnam/1203/ 2004H/H5N1 infected MDCK cells after 3 days by virus yield reduction assay; format: functional, A/Viet Nam/1203/2004(H5N1)
[7] = Selectivity ratio of IC50 for MDCK cells to EC50 for Influenza B virus Malaysia/2506/2004 by neutral red dye uptake assay; format: ADME, cell-based; settings: dog, MDCK cells; read-out: Ratio IC50/EC50
How it was run: (§3)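 Neutral red uptake in MDCK cells: IC50 (50% inhibition of uninfected cells) divided by EC50 (50% inhibition of virus effect), both from replicate serial-dilution assays.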

[8] = Selectivity ratio of IC50 for MDCK cells to EC90 for Influenza B virus Malaysia/2506/2004 by virus yield reduction assay; format: ADME, cell-based; settings: dog; for selectivity ratio: MDCK cells; how it was run: as §2
H5N1 subtype [9] = assay: Antiviral activity against Influenza A virus Hong Kong/213/2003/H5N1 infected MDCK cells after 3 days by virus yield reduction assay; format: functional, Influenza A virus (A/Hong Kong/213/2003(H5N1)); settings: Influenza A virus, MDCK, 72 h
Influenza A virus [10] = assay: Antiviral activity against Influenza A virus Vietnam/1203/ 2004H/H5N1 infected MDCK cells assessed as inhibition of virus-induced cytopathic effect after 3 days; format: functional, organism-based, A/Viet Nam/1203/2004(H5N1)
Influenza A virus [11] = assay: Antiviral activity against Influenza A virus Wisconsin/67/2005/H3N2 infected MDCK cells after 3 days by virus yield reduction assay; format: functional, Influenza A virus (A/Wisconsin/67/2005(H3N2)); settings: Influenza A virus, MDCK, 72 h
How it was run: (§4)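 Yield reduction assay: MDCK cells got serial compound dilutions and ≤300 CCID50 virus, in triplicate. Progeny virus was titrated. EC90 is the concentration reducing the infectious titer by 90%, as the mean of triplicates.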

[12] = Selectivity ratio of IC50 for MDCK cells to EC50 for inhibition of virus-induced cytopathic effect of Influenza A virus Vietnam/1203/ 2004H/H5N1; format: cell-based; settings: dog, MDCK cells; read-out: Ratio IC50/EC50
How it was run: (§5)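 IC50 (50% inhibition of uninfected MDCK cells) divided by EC50 (concentration reducing virus-induced CPE by 50%, scored visually), both from replicate serial-dilution assays.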

H5N1 subtype [13] = assay: Antiviral activity against Influenza A virus Gull/PA/4175/83/H5N1 infected MDCK cells assessed as inhibition of virus-induced cytopathic effect after 3 days; format: functional, organism-based, Influenza A virus (A/gull/Pennsylvania/4175/83(H5N1)); settings: Influenza A virus, MDCK, 72 h
[14] = Selectivity ratio of IC50 for MDCK cells to EC90 for Influenza A virus Wisconsin/67/2005/H3N2 by virus yield reduction assay; format: ADME, cell-based; settings: dog, MDCK cells; how it was run: as §2
Influenza B virus = assay: Antiviral activity against Influenza B virus Malaysia/2506/2004 infected MDCK cells after 3 days by virus yield reduction assay; format: functional, B/Malaysia/2506/2004; how it was run: as §4
[15] = system: Influenza A virus (A/Puerto Rico/8/1934(H1N1)); assay: Antiviral activity against Influenza A virus Solomon Islands/03/2006/H1N1 infected MDCK cells after 3 days by virus yield reduction assay; format: functional, Influenza A virus (A/Solomon Islands/3/2006(H1N1)); settings: Influenza A virus, MDCK, 72 h; how it was run: as §4
[16] = Selectivity ratio of IC50 for MDCK cells to EC50 for Influenza A virus Duck/MN/1525/81/H5N1 by neutral red dye uptake assay; format: ADME, cell-based; settings: dog; for selectivity ratio: MDCK cells, read-out: Ratio IC50/EC50; how it was run: as §3
[17] = Selectivity ratio of IC50 for MDCK cells to EC90 for Influenza A virus Vietnam/1203/ 2004H/H5N1 by virus yield reduction assay; format: ADME, cell-based; settings: dog; for selectivity ratio: MDCK cells; how it was run: as §2
[18] = Selectivity ratio of IC50 for MDCK cells to EC50 for Influenza A virus Solomon Islands/03/2006/H1N1 by neutral red dye uptake assay; format: ADME, cell-based; settings: dog; for selectivity ratio: MDCK cells, read-out: Ratio IC50/EC50; how it was run: as §3
[19] = Antiviral activity against Influenza A virus Solomon Islands/03/2006/H1N1 infected MDCK cells assessed as inhibition of virus-induced cytopathic effect after 3 days; format: functional, organism-based, Influenza A virus (A/Solomon Islands/3/2006(H1N1)); how it was run: as §1
[20] = Selectivity ratio of IC50 for MDCK cells to EC50 for Influenza A virus Gull/PA/4175/83/H5N1 by neutral red dye uptake assay; format: ADME, cell-based; settings: dog, MDCK cells; read-out: Ratio IC50/EC50; how it was run: as §3
[21] = Selectivity ratio of IC50 for MDCK cells to EC50 for inhibition of virus-induced cytopathic effect of Influenza B virus Malaysia/2506/2004; format: cell-based; settings: dog, MDCK cells; read-out: Ratio IC50/EC50; how it was run: as §5
[22] = system: Influenza A virus (A/Puerto Rico/8/1934(H1N1)); assay: Antiviral activity against Influenza A virus Solomon Islands/03/2006/H1N1 infected MDCK cells after 42 to 46 hrs by neutral red dye uptake assay; format: functional, organism-based, Influenza A virus (A/Solomon Islands/3/2006(H1N1))
How it was run: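 Triplicate MDCK wells got serial compound dilutions, then ≤300 CCID50 of virus, with the same inoculum for all replicates. Antiviral effect was read by neutral red dye uptake. EC50 is the concentration giving 50% inhibition of the virus effect, as the mean of triplicates.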

Influenza A virus [23] = assay: Antiviral activity against Influenza A virus Vietnam/1203/ 2004H/H5N1 infected MDCK cells after 42 to 46 hrs by neutral red dye uptake assay; format: functional, organism-based, A/Viet Nam/1203/2004(H5N1); settings: Influenza A virus, A/Viet Nam/1203/2004(H5N1), MDCK
[24] = Selectivity ratio of IC50 for MDCK cells to EC50 for inhibition of virus-induced cytopathic effect of Influenza A virus Solomon Islands/03/2006/H1N1; format: cell-based; settings: dog; for selectivity ratio: MDCK cells, read-out: Ratio IC50/EC50; how it was run: as §5
Influenza A virus [25] = assay: Antiviral activity against Influenza A virus California/07/2009 /H1N1 infected MDCK cells assessed as inhibition of virus-induced cytopathic effect after 3 days; format: functional, organism-based, A/California/07/2009(H1N1); settings: Influenza A virus, A/California/07/2009(H1N1), MDCK, 72 h
Influenza A virus [26] = assay: Antiviral activity against Influenza A virus California/07/2009 /H1N1 infected MDCK cells after 3 days by virus yield reduction assay; format: functional, A/California/07/2009(H1N1); settings: Influenza A virus, A/California/07/2009(H1N1), MDCK, 72 h
[27] = Selectivity ratio of IC50 for MDCK cells to EC50 for inhibition of virus-induced cytopathic effect of Influenza A virus Gull/PA/4175/83/H5N1; format: cell-based; settings: dog, MDCK cells; read-out: Ratio IC50/EC50; how it was run: as §5
[28] = Selectivity ratio of IC50 for MDCK cells to EC50 for Influenza A virus Wisconsin/67/2005/H3N2 by neutral red dye uptake assay; format: ADME, cell-based; settings: dog; for selectivity ratio: MDCK cells, read-out: Ratio IC50/EC50; how it was run: as §3
[29] = Selectivity ratio of IC50 for MDCK cells to EC50 for Influenza A virus California/07/2009 /H1N1 by neutral red dye uptake assay; format: ADME, cell-based; settings: dog, MDCK cells; read-out: Ratio IC50/EC50; how it was run: as §3
[30] = Selectivity ratio of IC50 for MDCK cells to EC50 for inhibition of virus-induced cytopathic effect of Influenza A virus California/07/2009 /H1N1; format: cell-based; settings: dog, MDCK cells; read-out: Ratio IC50/EC50; how it was run: as §5
Influenza A virus [31] = assay: Antiviral activity against Influenza A virus California/07/2009 /H1N1 infected MDCK cells after 42 to 46 hrs by neutral red dye uptake assay; format: functional, organism-based, A/California/07/2009(H1N1); settings: Influenza A virus, A/California/07/2009(H1N1), MDCK
[32] = Influenza A virus, A/Viet Nam/1203/2004(H5N1), MDCK
[33] = Influenza B virus, B/Malaysia/2506/2004, MDCK, 72 h

| SMILES | pEC50 (Influenza A virus [1]) | pEC50 (H5N1 subtype [2]) | EC90 (H5N1 subtype [3]) [µM] | pEC50 (H5N1 subtype [4]) | selectivity ratio [5] | selectivity ratio [7] | EC90 (H5N1 subtype [9]) [µM] | EC90 (Influenza A virus [11]) [µM] | selectivity ratio [12] | pEC50 (H5N1 subtype [13]) | selectivity ratio [14] | EC90 [15] [µM] | selectivity ratio [20] | selectivity ratio [21] | pEC50 (Influenza A virus [23]) | pEC50 (Influenza A virus [25]) | EC90 (Influenza A virus [26]) [µM] | selectivity ratio [27] | selectivity ratio [29] | selectivity ratio [30] | also measured |
| --- | --- | --- | --- | --- | --- | --- | --- | --- | --- | --- | --- | --- | --- | --- | --- | --- | --- | --- | --- | --- | --- |
| Nc1ccn([C@@H]2C[C@H](CO)[C@@H](O)[C@H]2O)c(=O)n1 | 5.80 | 5.74 | 10.5 | 6.15 | > 259 | > 518 | 2.1 | 2.5 | > 518 | 6.10 | > 166 | 1.3 | > 414 | > 690 | 5.82 | 5.89 | 3.8 | > 518 | > 259 | > 318 | EC90 (Influenza A virus [6]): 5.7 µM; Ratio ([8]; mdck): > 276; pEC50 (Influenza A virus [10]; [32]): 6.10; EC90 (Influenza B virus): 1.5 µM; Ratio IC50/EC50 ([16]; mdck): > 207; Ratio ([17]; mdck): > 73; Ratio IC50/EC50 ([18]; mdck): > 690; pEC50 ([19]; mdck): 6.15; pEC50 ([22]; mdck): 6.22; Ratio IC50/EC50 ([24]; mdck): > 591; Ratio IC50/EC50 ([28]; mdck): > 207; pEC50 (Influenza A virus [31]): 5.80 |
| Nc1ccn([C@H]2C[C@@H](CO)[C@H](O)[C@@H]2O)c(=O)n1 | < 4.39 | < 3.38 | > 414 | < 4.39 | < 10 | < 10 | > 41 | > 41 | < 10 | < 4.39 | < 10 | > 41 | < 10 | < 10 | < 4.39 | < 3.38 | > 414 | < 10 | 1 | 1 | EC90 (Influenza A virus [6]; [32]): > 41 µM; selectivity ratio [8]: < 10; pEC50 (Influenza A virus [10]; [32]): < 4.39; EC90 (Influenza B virus; [33]): > 41 µM; selectivity ratio [16]: 1; selectivity ratio [17]: < 10; selectivity ratio [18]: < 10; pEC50 ([19]; Influenza A virus, MDCK, 72 h): < 4.39; pEC50 ([22]; Influenza A virus, MDCK): < 4.39; selectivity ratio [24]: < 10; selectivity ratio [28]: < 10; pEC50 (Influenza A virus [31]): < 3.38 |
| NC(=O)c1ncn([C@@H]2O[C@H](CO)[C@@H](O)[C@H]2O)n1 [RIBAVIRIN] | 4.79 | 4.45 | 43.6 | 5.37 | > 65 | > 67 | 16.8 | 21.7 | > 156 | 4.63 | > 60 | 27 | > 48 | > 128 | 4.86 | 4.95 | 13 | > 55 | > 68 | > 117 | EC90 (Influenza A virus [6]; [32]): 11.6 µM; selectivity ratio [8]: > 59; pEC50 (Influenza A virus [10]; mdck): 5.08; EC90 (Influenza B virus; [33]): 22.2 µM; selectivity ratio [16]: > 40; selectivity ratio [17]: > 113; selectivity ratio [18]: > 52; pEC50 ([19]; Influenza A virus, MDCK, 72 h): 4.63; pEC50 ([22]; Influenza A virus, MDCK): 4.60; selectivity ratio [24]: > 56; selectivity ratio [28]: > 65; pEC50 (Influenza A virus [31]): 4.71 |
